Data reported in ChEMBL document CHEMBL1125894, “Dual-action cephalosporins: cephalosporin 3'-quaternary ammonium quinolones” (1991).
Values after ≈ are worked out from the molar mass of the structure shown.

What was measured:
Serratia marcescens [1] = test: In vitro antibacterial activity against Serratia marcescens SM; assay type: functional
Outline: (§1)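 Serial 2-fold dilutions in the NCCLS broth microdilution method for aerobic nonfastidious organisms, with an 18-h incubation. The value is reported as the minimum inhibitory concentration (MIC).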

Streptococcus pyogenes [2] = test: In vitro antibacterial activity against Streptococcus pyogenes 4; assay type: functional
Outline: (§2)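 Broth macrodilution with serial 2-fold dilutions in cation-supplemented Mueller-Hinton broth containing 10% goat serum. The value is reported as the MIC.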

Klebsiella pneumoniae [3] = test: In vitro antibacterial activity against Klebsiella pneumoniae A; assay type: functional; outline: as §1
Escherichia coli [4] = test: In vitro antibacterial activity against Escherichia coli 257; assay type: functional; outline: as §1
Staphylococcus aureus [5] = test: In vitro antibacterial activity against Staphylococcus aureus Smith(MS); assay type: functional
Outline: (§3)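 Staphylococci were tested by the standard agar dilution procedure using serial 2-fold dilutions of agent. The value is reported as the MIC.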

Staphylococcus aureus [6] = test: In vitro antibacterial activity against Staphylococcus aureus 95(MR); assay type: functional; outline: as §3
Citrobacter freundii [7] = test: In vitro antibacterial activity against Citrobacter freundii BS 16; assay type: functional; outline: as §1
Enterobacter cloacae [8] = test: In vitro antibacterial activity against Enterobacter cloacae 5699; assay type: functional; outline: as §1
Streptococcus pneumoniae [9] = test: In vitro antibacterial activity against Streptococcus pneumoniae 6301; assay type: functional; outline: as §2
Pseudomonas aeruginosa [10] = test: In vitro antibacterial activity against Pseudomonas aeruginosa 5712; assay type: functional; outline: as §1
Enterobacter cloacae [11] = test: In vitro antibacterial activity against Enterobacter cloacae P99; assay type: functional; outline: as §1
[12] = biological target: T1, Penicillin-binding protein 1B (Escherichia coli K-12) (UniProt P02919); test: Concentration required for 90% inhibition against 90 kDa penicillin-binding protein 1b binding using [14C]-Pen G as the radioligand.
T1 sequence (whole entry): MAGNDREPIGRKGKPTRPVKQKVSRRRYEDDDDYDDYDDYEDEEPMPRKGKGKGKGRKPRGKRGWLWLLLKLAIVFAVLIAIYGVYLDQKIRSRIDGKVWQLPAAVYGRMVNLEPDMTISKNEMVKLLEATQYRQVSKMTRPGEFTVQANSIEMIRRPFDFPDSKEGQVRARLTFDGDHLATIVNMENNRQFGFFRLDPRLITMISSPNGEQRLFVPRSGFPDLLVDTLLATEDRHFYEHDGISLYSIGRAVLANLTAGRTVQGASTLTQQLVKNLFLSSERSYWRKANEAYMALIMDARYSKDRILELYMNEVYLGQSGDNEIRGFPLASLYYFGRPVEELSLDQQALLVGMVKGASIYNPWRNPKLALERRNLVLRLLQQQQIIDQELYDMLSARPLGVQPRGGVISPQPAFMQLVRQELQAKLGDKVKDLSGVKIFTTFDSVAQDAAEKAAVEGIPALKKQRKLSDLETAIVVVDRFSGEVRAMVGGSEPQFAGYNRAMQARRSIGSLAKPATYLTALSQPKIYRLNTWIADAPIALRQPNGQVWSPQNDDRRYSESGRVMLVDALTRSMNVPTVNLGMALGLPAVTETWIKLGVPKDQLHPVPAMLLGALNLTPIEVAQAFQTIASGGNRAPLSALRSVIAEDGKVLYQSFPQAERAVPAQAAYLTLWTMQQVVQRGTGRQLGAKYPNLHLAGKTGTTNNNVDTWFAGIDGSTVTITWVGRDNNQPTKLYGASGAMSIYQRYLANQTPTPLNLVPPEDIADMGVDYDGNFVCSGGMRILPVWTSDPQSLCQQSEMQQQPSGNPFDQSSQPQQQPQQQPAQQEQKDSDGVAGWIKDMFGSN
Outline: (§4)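 Solubilized membranes from sonicated E. coli DC-0 were used. PBP binding was measured as inhibition of [14C]penicillin G binding to each PBP.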

Escherichia coli [13] = test: Antibacterial activity against Escherichia coli DC-O; assay type: functional; outline: as §1
[14] = biological target: T2, Penicillin-binding protein 1A (Escherichia coli K-12) (UniProt P02918); test: Concentration required for 90% inhibition against 90 kDa penicillin-binding protein 1a binding using [14C]-Pen G as the radioligand.; outline: as §4
T2 sequence (whole entry): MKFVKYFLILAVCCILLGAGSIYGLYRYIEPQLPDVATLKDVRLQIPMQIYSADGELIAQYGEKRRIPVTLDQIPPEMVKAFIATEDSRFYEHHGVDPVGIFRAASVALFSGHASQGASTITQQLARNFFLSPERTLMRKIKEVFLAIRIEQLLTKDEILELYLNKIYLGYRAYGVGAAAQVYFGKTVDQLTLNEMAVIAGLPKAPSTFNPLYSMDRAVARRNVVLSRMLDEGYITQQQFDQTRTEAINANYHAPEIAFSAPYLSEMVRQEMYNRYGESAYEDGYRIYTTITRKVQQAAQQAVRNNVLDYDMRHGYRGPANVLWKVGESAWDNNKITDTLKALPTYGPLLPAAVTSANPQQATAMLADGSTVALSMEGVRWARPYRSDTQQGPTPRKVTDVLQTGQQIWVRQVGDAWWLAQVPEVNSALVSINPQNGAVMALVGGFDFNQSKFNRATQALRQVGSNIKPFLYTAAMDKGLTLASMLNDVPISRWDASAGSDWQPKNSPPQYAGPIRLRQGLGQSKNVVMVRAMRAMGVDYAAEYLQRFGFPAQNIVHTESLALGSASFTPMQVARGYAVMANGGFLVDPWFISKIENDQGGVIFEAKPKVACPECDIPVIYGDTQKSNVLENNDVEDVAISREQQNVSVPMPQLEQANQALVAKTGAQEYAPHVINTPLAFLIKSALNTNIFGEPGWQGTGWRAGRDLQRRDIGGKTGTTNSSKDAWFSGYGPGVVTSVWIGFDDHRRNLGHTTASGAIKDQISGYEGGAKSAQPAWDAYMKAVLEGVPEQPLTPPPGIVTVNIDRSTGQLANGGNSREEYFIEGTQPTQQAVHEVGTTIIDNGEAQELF

Escherichia coli [15] = test: Concentration required for 90% inhibition against 60 kDa penicillin-binding protein 3 binding using [14C]-Pen G as the radioligand.; outline: as §4
[16] = biological target: T3, Peptidoglycan D,D-transpeptidase MrdA (Escherichia coli K-12) (UniProt P0AD65); test: Concentration required for 90% inhibition against 66 kDa penicillin-binding protein 2 binding using [14C]-Pen G as the radioligand.; outline: as §4
T3 sequence (whole entry): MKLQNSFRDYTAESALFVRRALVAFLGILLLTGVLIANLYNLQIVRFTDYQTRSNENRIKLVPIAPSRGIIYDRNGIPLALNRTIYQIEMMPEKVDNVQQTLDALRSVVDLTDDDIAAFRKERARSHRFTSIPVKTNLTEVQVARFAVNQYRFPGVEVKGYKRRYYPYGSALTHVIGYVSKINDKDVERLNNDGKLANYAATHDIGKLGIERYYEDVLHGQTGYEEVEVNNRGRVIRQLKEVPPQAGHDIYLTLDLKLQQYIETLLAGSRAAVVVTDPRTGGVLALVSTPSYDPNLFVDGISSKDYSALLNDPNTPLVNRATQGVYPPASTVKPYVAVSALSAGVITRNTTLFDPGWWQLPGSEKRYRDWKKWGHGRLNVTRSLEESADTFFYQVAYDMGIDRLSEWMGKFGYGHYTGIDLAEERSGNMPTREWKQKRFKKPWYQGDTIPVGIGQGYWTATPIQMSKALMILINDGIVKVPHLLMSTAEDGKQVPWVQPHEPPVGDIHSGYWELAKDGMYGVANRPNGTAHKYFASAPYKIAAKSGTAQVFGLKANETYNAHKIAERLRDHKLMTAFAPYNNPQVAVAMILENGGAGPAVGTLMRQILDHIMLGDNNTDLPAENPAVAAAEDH

Enterobacter cloacae [17] = test: In vivo activity in murine against Enterobacter cloacae 5699 infection after sc administration.; assay type: functional
Outline: (§5)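 Mouse protection test in CD1 Swiss albino mice (18–20 g). Mice were infected intraperitoneally with 0.5 mL of a diluted bacterial suspension, then treated within 5 min with one 1.0 mL subcutaneous dose at the dorsal base of the neck. Doses ranged from 0.05 to 250 mg/kg, with six mice per group. ED50 was calculated by the Reed–Muench method.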

Pseudomonas aeruginosa [18] = test: In vivo activity in murine against Pseudomonas aeruginosa 5712 infection after sc administration.; assay type: functional; conditions: Pseudomonas aeruginosa, sc; read-out: ED50
Outline: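 Mouse protection test in CD1 Swiss albino mice (18–20 g) infected intraperitoneally with 0.5 mL of diluted P. aeruginosa suspension. Mice received 1.0 mL subcutaneously at the neck base within 5 min of infection and a second treatment 3 h after infection. Doses ranged from 0.05 to 250 mg/kg, with six mice per group. ED50 was calculated by the Reed–Muench method.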

Klebsiella pneumoniae [19] = test: In vivo activity in murine against Klebsiella pneumoniae A infection after sc administration.; assay type: functional; outline: as §5
Streptococcus pyogenes [20] = test: In vivo activity in murine against Streptococcus pyogenes 4 infection after sc administration.; assay type: functional; outline: as §5
Streptococcus pneumoniae [21] = test: In vivo activity in murine against Streptococcus pneumoniae 6301 infection after sc administration.; assay type: functional; outline: as §5
Serratia marcescens [22] = test: In vivo activity in murine against Serratia marcescens SM infection after sc administration.; assay type: functional; outline: as §5
Escherichia coli [23] = test: In vivo activity in murine against Escherichia coli 257 infection after sc administration.; assay type: functional; conditions: Escherichia coli, sc; read-out: ED50; outline: as §5
Staphylococcus aureus [24] = test: In vivo activity in murine against Staphylococcus aureus 753(MR) infection after sc administration.; assay type: functional; outline: as §5
Citrobacter freundii [25] = test: In vivo activity in murine against Citrobacter freundii BS#16 infection after sc administration.; assay type: functional
Outline: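 CD1 Swiss albino mice (18–20 g) infected intraperitoneally with 0.5 mL diluted bacterial culture suspension. Single subcutaneous treatment within 5 min, 1.0 mL at dorsal base of neck, serial dilutions spanning 0.05–250 mg/kg. Six mice per treatment and control group. ED50 (50% protective dose) derived by Reed and Muench method.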

Staphylococcus aureus [26] = test: In vivo activity in murine against Staphylococcus aureus Smith (MS) infection after sc administration.; assay type: functional; outline: as §5

MIC (Serratia marcescens [1]) [µg/mL] | MIC (Streptococcus pyogenes [2]) [µg/mL] | MIC (Klebsiella pneumoniae [3]) [µg/mL] | MIC (Escherichia coli [4]) [µg/mL] | MIC (Staphylococcus aureus [5]) [µg/mL] | MIC (Staphylococcus aureus [6]) [µg/mL] | MIC (Citrobacter freundii [7]) [µg/mL] | MIC (Enterobacter cloacae [8]) [µg/mL] | MIC (Streptococcus pneumoniae [9]) [µg/mL] | MIC (Pseudomonas aeruginosa [10]) [µg/mL] | MIC (Enterobacter cloacae [11]) [µg/mL] | Compound | other results
1 (≈ 1.37 µM) | 0.125 (≈ 0.172 µM) | 1 (≈ 1.37 µM) | 0.5 (≈ 0.686 µM) | 2 (≈ 2.74 µM) | 4 (≈ 5.49 µM) | 4 (≈ 5.49 µM) | 1 (≈ 1.37 µM) | 0.063 (≈ 0.0864 µM) | 64 (≈ 87.8 µM) | 1 (≈ 1.37 µM) | CCn1cc(C(=O)O)c(=O)c2cc(F)c(N3CC[N+](C)(CC4=C(C(=O)[O-])N5C(=O)[C@@H](NC(=O)/C(=N\OC)c6csc(N)n6)[C@H]5SC4)CC3)cc21 | –
2 (≈ 2.79 µM) | 0.063 (≈ 0.088 µM) | 0.5 (≈ 0.699 µM) | 0.5 (≈ 0.699 µM) | 0.5 (≈ 0.699 µM) | 1 (≈ 1.4 µM) | 2 (≈ 2.79 µM) | 0.5 (≈ 0.699 µM) | 0.25 (≈ 0.349 µM) | 32 (≈ 44.7 µM) | 0.5 (≈ 0.699 µM) | C[N+]1(CC2=C(C(=O)[O-])N3C(=O)[C@@H](NC(=O)COc4ccccc4)[C@H]3SC2)CCN(c2c(F)cc3c(=O)c(C(=O)O)cn(CCF)c3c2F)CC1 | Concentration [12]: 100 µg/mL; MIC (Escherichia coli [13]): 8 µg/mL (≈ 11.2 µM); Concentration [14]: 10 µg/mL; Concentration (Escherichia coli [15]): 2 µg/mL; Concentration [16]: > 100 µg/mL
– | – | – | – | – | – | – | – | – | – | – | CC(C)(O/N=C(\C(=O)N[C@@H]1C(=O)N2C(C(=O)[O-])=C(C[n+]3ccccc3)CS[C@H]12)c1csc(N)n1)C(=O)O [CEFTAZIDIME] | ED50 (Enterobacter cloacae [17]): 25 mg/kg; ED50 (Pseudomonas aeruginosa [18]): 217 mg/kg; ED50 (Klebsiella pneumoniae [19]): < 2 mg/kg; ED50 (Streptococcus pyogenes [20]): 12 mg/kg; ED50 (Streptococcus pneumoniae [21]): 3 mg/kg; ED50 (Serratia marcescens [22]): 67 mg/kg; ED50 (Escherichia coli [23]): < 0.5 mg/kg; ED50 (Staphylococcus aureus [24]): 62 mg/kg; ED50 (Citrobacter freundii [25]): 22 mg/kg; ED50 (Staphylococcus aureus [26]): < 2 mg/kg
8 (≈ 13.1 µM) | 8 (≈ 13.1 µM) | 2 (≈ 3.28 µM) | 2 (≈ 3.28 µM) | 4 (≈ 6.56 µM) | 1 (≈ 1.64 µM) | 16 (≈ 26.2 µM) | 4 (≈ 6.56 µM) | 16 (≈ 26.2 µM) | 128 (≈ 210 µM) | 0.5 (≈ 0.82 µM) | C[N+]1(CC2=C(C(=O)[O-])N3C(=O)[C@@H](NC=O)[C@H]3SC2)CCN(c2c(F)cc3c(=O)c(C(=O)O)cn(CCF)c3c2F)CC1 | –
